Test results as given in ChEMBL document CHEMBL2203050, “Synthesis, evaluation and structure-activity relationships of triazine dimers as novel antiviral agents” (Bioorg Med Chem Lett, 2012).
Calls of active or inactive are those of the source. No cut-off for these calls is given here.

Assays:
[1] = tested on: Human immunodeficiency virus 1; assay: Ratio of EC50 for HIV1 harboring reverse transcriptase VI829/Y181C mutant to EC50 for wild type HIV1 VI829
[2] = tested on: Human immunodeficiency virus 1; assay: Antiviral activity against HIV1 harboring reverse transcriptase VI829/Y181C mutant; format: functional, organism-based
[3] = tested on: Human immunodeficiency virus 1; assay: Antiviral activity against HIV1 assessed as inhibition of viral p24 antigen production treated every 1 hr for 12 hrs by ELISA based time-of-drug addition assay; format: functional, organism-based
In short: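 TZM-bl cells (2 × 10⁴ per well) were infected with virus at 0.4 MOI, with or without compound, for 1 h. Unbound virus was washed off and fresh medium was added, with or without compound. Compound at 50–500 × EC₅₀ was then added each hour over 12 h. p24 was measured by in-house antigen-capture ELISA at 24 h, giving a single replication round. Cells plus medium and cells plus virus served as controls.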

[4] = tested on: Human immunodeficiency virus 1; assay: Antiviral activity against wild type HIV1 Ba-L; format: functional, organism-based; conditions: Human immunodeficiency virus 1, Ba-L
[5] = tested on: Human immunodeficiency virus 1; assay: Antiviral activity against HIV1 harboring reverse transcriptase VI829 mutant; format: functional, organism-based
[6] = tested on: Human immunodeficiency virus 1; assay: Antiviral activity against HIV1 harboring reverse transcriptase VI829 L100I, K103N mutant; format: functional, organism-based
[7] = Selectivity index, ratio of CC50 for human TZM-b1 cells to EC50 for HIV1; format: toxicity, cell-based; conditions: read-out: Ratio CC50/EC50
[8] = Cytotoxicity against human TZM-b1 cells; format: cell-based
[9] = tested on: Human immunodeficiency virus 1; assay: Ratio of EC50 for HIV1 harboring reverse transcriptase VI829 L100I, K103N mutant to EC50 for wild type HIV1 VI829
[10] = tested on: Human immunodeficiency virus 1; assay: Ratio of EC50 for HIV1 Ba-L harboring reverse transcriptase V106A mutant to EC50 for wild type HIV1 Ba-L; format: functional
[11] = tested on: Human immunodeficiency virus 1; assay: Antiviral activity against HIV1 Ba-L harboring reverse transcriptase V106A mutant; format: functional, organism-based; conditions: Human immunodeficiency virus 1, Ba-L
[12] = tested on: Human immunodeficiency virus 1; assay: Antiviral activity against HIV1 infected in human TZM-b1 cells; format: functional, organism-based; conditions: Human immunodeficiency virus 1, TZM-b1

Compound	Ratio EC50 [1]	EC50 [2] [nM]	inhibition [3]	EC50 [4] [nM]	EC50 [5] [nM]	EC50 [6] [nM]	selectivity ratio [7]	CC50 [8] [nM]	Ratio EC50 [9]	Ratio EC50 [10]	EC50 [11] [nM]	EC50 [12] [nM]
Cc1cc(C)c(Nc2ccnc(Nc3ccc(C#N)cc3)n2)c(C)c1 [DAPIVIRINE]	5.4	10.8	Active	2	2	> 1000	1440	2880	>500	1.3	2.5	
Cc1cc(C)c(Nc2nc(Nc3ccc(C#N)cc3)nc(Nc3ccc(Nc4nc(Nc5ccc(C#N)cc5)nc(Nc5c(C)cc(C)cc5C)n4)cc3)n2)c(C)c1							> 588	> 100000				170
